Source: ChEMBL document CHEMBL4765233, “From Lead to Drug Candidate: Optimization of 3-(Phenylethynyl)-1H-pyrazolo[3,4-d]pyrimidin-4-amine Derivatives as Agents for the Treatment of Triple Negative Breast Cancer” (J Med Chem, 2016)

How the values were obtained:
[1] = test system: MDA-MB-231; assay: Antiproliferative activity against human MDA-MB-231 cells assessed as reduction in cell viability incubated for 72 hrs by MTT assay; assay type: functional, cell-based; conditions: MDA-MB-231, 72 h
Procedure, shortened: (§1)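 MTT viability assay. ATCC cell lines were grown in designated medium with 10% FBS at 37 °C, 5% CO2. Cells seeded at 1500−30000 per well and incubated 24 h, then exposed to compound (0−10 μg/mL) for 72 h. MTT added for 2−4 h. Formazan dissolved in DMSO (adherent) or acidified SDS overnight (suspension), absorbance read at 570 nm. Triplicates; IC50 calculated.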

[2] = test system: MDA-MB-435; assay: Antiproliferative activity against human MDA-MB-435 cells assessed as reduction in cell viability incubated for 72 hrs by MTT assay; assay type: functional, cell-based; conditions: MDA-MB-435, 72 h; procedure, shortened: as §1
[3] = test system: HepG2; assay: Antiproliferative activity against human HepG2 cells assessed as reduction in cell viability incubated for 72 hrs by MTT assay; assay type: ADME, cell-based; conditions: HepG2, 72 h
[4] = test system: MDA-MB-231; assay: Antitumor activity against human MDA-MB-231 cells xenografted in SCID mouse assessed as tumor growth inhibition at 40 mg/kg, po qd for 21 days and measured every 3 days; assay type: functional; conditions: MDA-MB-231, po, 504 h, time 21 day
Procedure, shortened: (§2)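 SCID mice (5−6 weeks) injected subcutaneously with 100 μL of cells at 5 × 10^7/mL. At 150−200 mm3 mice randomized, 6 per group. Oral compounds given in water with 25% PEG400 plus 5% DMSO; paclitaxel given 10 mg/kg/week iv. Tumor volume a×b²/2 and body weight measured every 3 days. Inhibition rate (c−d)/c×100% against vehicle control.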

[5] = Toxicity in SCID mouse xenografted with MDA-MB-231 cells assessed as change in body weight at 40 mg/kg, po qd for 21 days and measured every 3 days; assay type: organism-based; conditions: in vivo, 504 h, dose 40 mg/kg/day, time 21 day
Procedure, shortened: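 Exponential-phase cells washed and injected subcutaneously (5 × 10^6 cells in 100 μL) into 5–6-week SCID mice. At 150–200 mm3, mice randomised to groups of 6. Oral dosing daily in water with 25% PEG400 and 5% DMSO; paclitaxel 10 mg/kg weekly by tail vein. Body weight measured every 3 days and side effects checked daily.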

[6] = Toxicity in SCID mouse xenografted with MDA-MB-231 cells assessed as animal death at 40 mg/kg, po qd for 21 days; assay type: organism-based; conditions: in vivo, dose 40 mg/kg/day, time 21 day, read-out: Activity
Procedure, shortened: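 SCID mice aged 5–6 weeks were injected subcutaneously with 100 μL of MDA-MB-231 cells resuspended at 5 × 10^7 per mL. When tumours reached 150–200 mm3, mice were randomised into groups of 3 or 6. Dosing was oral and daily, in sterile water with 25% PEG400 plus 5% DMSO. Side effects were checked daily and body weight every 3 days.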

[7] = test system: MDA-MB-231; assay: Antitumor activity against human MDA-MB-231 cells xenografted in SCID mouse assessed as tumor growth inhibition at 40 mg/kg, po qd for 15 days and measured every 3 days; assay type: functional; conditions: MDA-MB-231, po, 360 h, time 15 day; procedure, shortened: as §2
[8] = Toxicity in SCID mouse xenografted with MDA-MB-231 cells assessed as change in body weight at 40 mg/kg, po qd for 15 days and measured every 3 days; assay type: organism-based; conditions: in vivo, 360 h, dose 40 mg/kg/day, time 15 day
[9] = Toxicity in SCID mouse xenografted with MDA-MB-231 cells assessed as animal death at 40 mg/kg, po qd for 15 days; assay type: organism-based; conditions: in vivo, dose 40 mg/kg/day, time 15 day, read-out: Activity

Compound	IC50 [1] [nM]	IC50 [2] [nM]	IC50 [3] [nM]	inhibition in vivo at 40 mg/kg/day [4] [%]	Activity [5] [%]	mortality at 504 h [6] [%]	inhibition in vivo at 40 mg/kg/day [7] [%]	Activity [8] [%]	mortality at 360 h [9] [%]
Cc1ccc(NC(=O)c2cccc(C(C)(C)C)c2)cc1C#Cc1nn([C@H]2CC[C@H](O)CC2)c2ncnc(N)c12	30	12	4400	–	–	–	–	–	–
Cc1ccc(NC(=O)Nc2cccc(C(F)(F)F)c2)cc1C#Cc1nn(C2CCN(C)CC2)c2ncnc(N)c12	515	90	> 10000	–	–	–	–	–	–
Cc1ccc(NC(=O)c2cc(C(C)(C)C)nn2C)cc1C#Cc1nn(C2CCN(C)CC2)c2ncnc(N)c12	324	80	> 10000	–	–	–	–	–	–
Cc1ccc(NC(=O)c2ccc(Cl)cc2)cc1C#Cc1nn(C2CCN(C)CC2)c2ncnc(N)c12	33	111	7600	90.1	-16	0	–	–	–
COc1cccc(C(=O)Nc2ccc(C)c(C#Cc3nn(C4CCN(C)CC4)c4ncnc(N)c34)c2)c1	101	285	> 10000	–	–	–	–	–	–
Cc1ccc(NC(=O)c2cccc(C(F)(F)F)c2F)cc1C#Cc1nn(C2CCN(C)CC2)c2ncnc(N)c12	296	273	> 10000	–	–	–	–	–	–
Cc1ccc(NC(=O)c2cc(Cl)cc(C(F)(F)F)c2)cc1C#Cc1nn(C2CCN(C)CC2)c2ncnc(N)c12	85	63	2600	–	–	–	–	–	–
CN1CCC(n2nc(C#Cc3cccc(NC(=O)c4cccc(C(F)(F)F)c4)c3)c3c(N)ncnc32)CC1	597	140	6000	–	–	–	–	–	–
Cc1ccc(C(=O)Nc2cccc(C(F)(F)F)c2)cc1C#Cc1nn(CC2CCN(C)CC2)c2ncnc(N)c12	70	55	3100	–	–	–	–	–	–
Cc1ccc(NC(=O)c2cccc(OC(F)(F)F)c2)cc1C#Cc1nn(C2CCN(C)CC2)c2ncnc(N)c12	75	93	> 10000	–	–	–	–	–	–
CN1CCC(n2nc(C#Cc3cc(NC(=O)Nc4cccc(C(F)(F)F)c4)ccc3Cl)c3c(N)ncnc32)CC1	947	334	> 10000	–	–	–	–	–	–
Cc1ccc(NC(=O)c2ccc(Cl)c(C(F)(F)F)c2)cc1C#Cc1nn(C2CCN(C)CC2)c2ncnc(N)c12	31	27	> 10000	70.5	-6.7	0	–	–	–
COc1ccc(C(=O)Nc2ccc(C)c(C#Cc3nn(C4CCN(C)CC4)c4ncnc(N)c34)c2)cc1	1360	8900	> 10000	–	–	–	–	–	–
Cc1cccc(C(=O)Nc2ccc(C)c(C#Cc3nn(C4CCN(C)CC4)c4ncnc(N)c34)c2)c1	133	422	> 10000	–	–	–	–	–	–
Cc1ccc(NC(=O)c2ccc(Cl)c(C(F)(F)F)c2)cc1C#Cc1nn(C[C@@H](C)CO)c2ncnc(N)c12	23	319	> 10000	–	–	–	–	–	–
CN1CCC(n2nc(C#Cc3cccc(C(=O)Nc4cccc(C(F)(F)F)c4)c3)c3c(N)ncnc32)CC1	1690	343	> 10000	–	–	–	–	–	–
COc1ccc(C(=O)Nc2ccc(C)c(C#Cc3nn(C4CCN(C)CC4)c4ncnc(N)c34)c2)cc1C(F)(F)F	24	832	2200	–	–	0	–	–	–
Cc1ccc(C(=O)Nc2cccc(C(F)(F)F)c2)cc1C#Cc1nn(C2CCN(C)CC2)c2ncnc(N)c12	9	170	7700	–	–	–	91.2	-13.2	0
Cc1ccc(NC(=O)c2cc(C(F)(F)F)cc(Cl)c2F)cc1C#Cc1nn(C2CCN(C)CC2)c2ncnc(N)c12	1880	3380	> 10000	–	–	–	–	–	–
CN1CCC(n2nc(C#Cc3cc(C(=O)Nc4cccc(C(F)(F)F)c4)ccc3Cl)c3c(N)ncnc32)CC1	749	135	> 10000	–	–	–	–	–	–
Cc1ccc(NC(=O)c2cncc(C(F)(F)F)c2)cc1C#Cc1nn(C2CCN(C)CC2)c2ncnc(N)c12	167	65	> 10000	–	–	–	–	–	–
Cc1ccc(NC(=O)c2cc(F)cc(C(F)(F)F)c2)cc1C#Cc1nn(C2CCN(C)CC2)c2ncnc(N)c12	671	1430	> 10000	–	–	–	–	–	–
